NR2E3 ag-1: agonists of human nuclear receptor NR2E3. Q9Y5X4. GST-NR2E3/biotin-RetCOR TR-FRET, 1536-well. inhibition of corepressor binding, % at 4.78 µM. hit rate 0.12% among 320,000;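 active = percent inhibition above the cutoff of mean plus 3 SD of all tested compounds, set per screening campaign, cut at about 20% in these data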
Target sequence (Q9Y5X4 whole entry, looked up): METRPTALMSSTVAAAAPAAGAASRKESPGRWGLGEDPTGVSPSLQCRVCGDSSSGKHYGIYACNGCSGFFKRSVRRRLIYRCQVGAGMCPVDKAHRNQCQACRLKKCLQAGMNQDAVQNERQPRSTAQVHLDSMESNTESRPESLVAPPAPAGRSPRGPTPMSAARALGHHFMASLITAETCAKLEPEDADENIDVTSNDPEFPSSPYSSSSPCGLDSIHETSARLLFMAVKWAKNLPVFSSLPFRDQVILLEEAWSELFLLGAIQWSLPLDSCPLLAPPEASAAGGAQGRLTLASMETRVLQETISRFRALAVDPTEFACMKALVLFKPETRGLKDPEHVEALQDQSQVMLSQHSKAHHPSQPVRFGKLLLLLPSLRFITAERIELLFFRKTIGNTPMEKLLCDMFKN
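system = GST-tagged NR2E3 plus biotinylated RetCOR corepressor | input = 1.35 nM GST-NR2E3 | also added = 7 nM biotin-RetCOR | schedule = 5 h incubation at 4 °C | measured by = TR-FRET with europium anti-GST and streptavidin-D2, 340 nm excitation | read-out = percent loss of FRET ratio relative to control wells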
NR2E3 ag-2: human photoreceptor-specific nuclear receptor agonism; Q9Y5X4; CHO-S Gal4-NCOR/VP16-NR2E3 two-hybrid, luciferase; inhibition of corepressor binding, % at 3.98 µM; hit rate 0.35% among 360,000;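 active = inhibition above the mean of all tested compounds plus 3 SD, cut at about 70% in these data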;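 note: higher means lower luciferase signal from less NR2E3 corepressor binding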
EBV LMP1 NFkB: inhibitors of Epstein-Barr LMP1-induced NF-kappaB reporter | inhibition, % at 12.5 µM | LMP1-induced NF-kappaB luciferase reporter cells, luminescence | hit rate 0.69% among 350,000; in the data active = inhibition above about 41%
TROY signal inh: inhibitors of TROY-dependent NF-kB signaling. Q293 LMP1-TROYcd NF-kB luciferase reporter, 4 h. inhibition, % at 10 µM. hit rate 0.98% among 360,000;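 active = compounds whose plate-normalised and pattern-corrected inhibition of the luciferase reporter signal at the single screening dose is 50% or more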
HIF act: HIF pathway transcriptional activation | hit rate 0.32% among 300,000 | AID 1910 | U2OS HRE-luciferase reporter, luminescence; normalized: DMSO 0%, desferrioxamine 100% | activation, % at 7.5 µM (by protocol);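 active = mean activation of at least 10% of the iron chelator positive control signal, with at least half of replicates also reaching 10%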
A number is an active result; n = inactive; x = no result given. Compounds with a hit are over-represented: about 2% of the library has one in this group of screens.

SMILES	NR2E3 ag-1	NR2E3 ag-2	EBV LMP1 NFkB	TROY signal inh	HIF act
CCCCc1ccc(N2C(=NC(=O)C3CCCO3)SC3CS(=O)(=O)CC32)cc1 (configuration not stated)	n	n	n	n	n
CC(C)(Oc1ccc(Cl)cc1)C(=O)NC1=NN(c2ccccc2)C(=O)C1	n	n	n	55	n
CC(=O)N(Cc1ccc(F)cc1)C1=C(NCCc2ccccc2)C(=O)c2ccccc2C1=O	n	n	75.8	66.4	n
CCOc1ccc(N=Cc2ccccc2O)cc1	x	n	n	n	x
CCOC(=O)[C@]12CCC=C1N(Cc1ccccc1)C(=O)[C@H](CC(=O)NCC13CC4CC(CC(C4)C1)C3)C2	x	n	x	n	x
CCC(=Cc1ccccc1O)c1ccncc1	x	n	n	n	x
CCSc1nnc(NC(=O)C(C)C)s1	n	n	n	n	n
CSc1ncnc2c1ncn2CCCNCC(c1ccccc1)c1ccccc1	x	n	n	n	x
Cc1ccc(NC(=O)Cc2nnc(SCC(=O)NC3CCCC3)n2C)cc1	n	n	n	n	n
CC(C)(C)c1ccc(C(=O)C2CCCN(C(=O)c3ccccn3)C2)cc1 (configuration not stated)	x	n	n	n	n
Cc1csc(N=Cc2ccc([N+](=O)[O-])o2)n1	x	n	n	n	x
COc1ccc(OC)c(S(=O)(=O)Nc2cc3c4c(c2)C(C)C(=O)N4CCC3)c1 (configuration not stated)	n	n	n	57	n
Cc1cccc(-n2ccnc2SCC(=O)Nc2ccc3c(c2)OCCO3)c1	n	n	n	51	n
CNc1nc(N)c([N+](=O)[O-])c(NC2CCCCC2)n1	x	n	n	n	n
Cc1cc(N)nc(=O)n1C1CC(O)C(CO)O1 (configuration not stated)	x	n	87	n	x
O=C(Nc1ncc([N+](=O)[O-])s1)c1ccco1	n	n	n	n	n
COc1ccc(N=C2C(=O)N3CCCc4cccc2c43)cc1	n	n	n	n	391.6
S=C(NCC1CCCO1)c1ccc(Br)cc1 (configuration not stated)	n	n	n	n	n
Cc1ccc(NC(=O)CSc2nccn(-c3ccc4c(c3)OCCO4)c2=O)cc1	n	n	n	n	n
O=S(=O)(Nc1ccc(Cc2ccncc2)cc1)c1ccc(Cl)c(Cl)c1	n	n	n	n	n
Cc1ccc(C(C)C)cc1NC(=O)Nc1ccc([N+](=O)[O-])cc1	n	n	n	58.7	n
CCC(=O)Nc1ccc2nc(C3CC3)n(Cc3ccc(C(C)(C)C)cc3)c(=O)c2c1	n	n	n	75	n
CC(C)(C)S(=O)N1Cc2cc(=O)n(Cc3ccccc3)cc2[C@@H]1CCO (some centres not stated)	x	n	n	n	x
Cc1ccc(S(=O)(=O)N2CC3(O)CN(C(=O)OC(C)C)N(C(=O)OC(C)C)CC3(OC(=O)NCc3ccco3)C2)cc1 (configuration not stated)	x	n	n	n	x
Cc1ccc(C(=O)Nc2ncc([N+](=O)[O-])s2)cc1	n	n	68	80	n
SMILES	NR2E3 ag-1	NR2E3 ag-2	EBV LMP1 NFkB	TROY signal inh	HIF act
O=C(Nc1ccc2c(c1)OCCO2)c1[nH]c(C(F)(F)F)nc1-c1ccccc1	x	n	x	81	x
Cc1ccc2nc(-c3ccccc3)nn2c1	x	n	64	62	x
Cn1c(N)c(C(=O)COC(=O)c2ccccc2C(=O)c2ccc(Cl)c([N+](=O)[O-])c2)c(=O)n(C)c1=O	x	n	n	65.1	x
COC(=O)C1CCN(C(=O)CC(NC(=O)C(F)(F)F)c2cccs2)CC1 (configuration not stated)	n	n	n	n	n
COc1ccc(CCNC(=O)Cn2nc(C)c3c(C)n(-c4ccccc4)nc3c2=O)c(OC)c1	n	n	n	n	n
O=C(Nc1ccc(N2CCN(C(=O)c3ccccc3)CC2)cc1)c1ccc2c(c1)OCCO2	n	n	n	n	n
Cc1ccsc1/C=N/Nc1cccc(C(=O)O)c1	n	n	66.2	n	n
CN1CCN(c2ccc(-c3cccc(NC(=O)COc4ccc(Cl)cc4Cl)c3)nn2)CC1	n	n	n	74	n
O=C(Nc1ccc2oc(-c3ccccc3)nc2c1)c1ccc2c(c1)OCCO2	n	n	n	58	n
FC(F)(F)c1ccccc1Cc1c(-c2cccc(Cl)c2)nc2c3ccccc3ccn12	x	n	x	n	x
CCOc1ccccc1CN1CCN(S(C)(=O)=O)CC1	n	n	n	n	14.1
CCOc1ccc(NS(=O)(=O)c2ccc(NC(=O)C3CC3)cc2)cc1	n	n	n	n	n
O=C(c1cc(-c2ccc3c(c2)OCO3)on1)N1CCOCC1	n	n	62	n	n
CCn1c(NC(=O)c2ccc(F)cc2)c2ccccc2nc1=O	n	n	n	n	n
Nc1ccn([C@@H]2O[C@H](C(=O)N[C@H]3c4ccccc4C[C@H]3O)[C@@H](O)[C@H]2O)c(=O)n1	x	n	x	n	x
COc1cccc(C(=O)OCC(=O)NCCCc2ccccc2)c1	n	n	n	n	n
O=c1c(Br)c(Br)cnn1-c1ccccc1	x	n	n	77	x
COC(=O)C1=C(C)N(Cc2ccc(OC)cc2)C(=O)C1	n	n	n	n	223.3
CC(C)c1nnc(NC(=O)CCS(=O)(=O)c2nc(-c3cccs3)cc(C(F)(F)F)n2)s1	n	n	n	50	n
O=C(NC(=S)Nc1nc2ccc(F)cc2s1)c1ccco1	n	n	n	n	n
Cn1cc(CC(=O)N2CCN(c3ccc(Cl)cc3)CC2)c2ccccc21	n	n	n	n	42
CCCN(CC(=O)Nc1ccccc1C)C(=O)CCl	n	n	71.6	n	n
OC(COCC(F)(F)C(F)(F)C(F)(F)C(F)F)Cn1c2ccc(Cl)cc2c2cc(Cl)ccc21 (configuration not stated)	n	n	n	56.5	n
Oc1c(N=Nc2nn[nH]n2)ccc2ccccc12	x	n	x	n	x
O=C(NCCCN1CCN(c2ccccc2F)CC1)Nc1ccccc1[N+](=O)[O-]	n	n	n	n	252
CCSc1nc(=S)cc(C)[nH]1	n	n	n	n	n
O=C(/C(=C/c1ccc(Cl)cc1)c1nc2ccccc2[nH]1)c1ccccc1	n	n	86	n	n
COc1cccc(C(C)(O)c2nc(-c3csc4ccccc34)cs2)c1 (configuration not stated)	x	n	x	n	x
CCCN1C=CC(=C2C(=O)c3ccccc3C2=O)C=C1	n	n	87	73	n

Bioassay records (PubChem)
